Measured values reported in paper PMC3158287 (Nature chemical biology, 2011).
Where a chain is given by its changes, count along the chain named.

Legend:
[1] = biological target: T1, OSBP^M446W (Homo sapiens, UniProt P22059, M446W); assay: [3H]25-OHC binding assay, OSBP M446W mutant
T1 sequence (P22059 1-807 M446W): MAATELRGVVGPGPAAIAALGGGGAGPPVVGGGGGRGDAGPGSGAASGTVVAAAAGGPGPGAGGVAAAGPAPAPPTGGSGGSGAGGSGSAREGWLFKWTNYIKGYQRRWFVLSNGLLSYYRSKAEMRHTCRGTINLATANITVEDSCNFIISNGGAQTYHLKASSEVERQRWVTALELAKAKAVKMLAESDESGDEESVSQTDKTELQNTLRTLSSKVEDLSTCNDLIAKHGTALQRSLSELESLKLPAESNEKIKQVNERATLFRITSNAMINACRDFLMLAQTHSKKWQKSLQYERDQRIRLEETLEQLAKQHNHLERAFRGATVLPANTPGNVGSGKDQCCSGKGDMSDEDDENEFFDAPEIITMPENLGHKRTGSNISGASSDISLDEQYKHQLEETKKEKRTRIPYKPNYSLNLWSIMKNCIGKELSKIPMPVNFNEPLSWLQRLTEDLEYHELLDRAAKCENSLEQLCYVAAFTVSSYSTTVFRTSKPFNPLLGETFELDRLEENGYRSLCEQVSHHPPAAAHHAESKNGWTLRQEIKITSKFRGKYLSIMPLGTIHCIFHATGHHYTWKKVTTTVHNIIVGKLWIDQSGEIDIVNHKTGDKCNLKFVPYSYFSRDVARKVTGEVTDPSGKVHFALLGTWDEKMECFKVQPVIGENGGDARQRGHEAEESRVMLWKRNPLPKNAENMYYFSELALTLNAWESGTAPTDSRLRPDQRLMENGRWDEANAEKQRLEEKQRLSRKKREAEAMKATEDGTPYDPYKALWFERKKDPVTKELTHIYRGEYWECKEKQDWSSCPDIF

[2] = biological target: T2, OSBP^V582M (Homo sapiens, UniProt P22059, V582M); assay: [3H]25-OHC binding assay, OSBP V582M mutant
T2 sequence (P22059 1-807 V582M): T1 sequence (P22059 1-807 M446W) with W446M, V582M

[3] = biological target: T3, OSBP (Homo sapiens, UniProt P22059); assay: OSBP protein levels by western blotting; format: cell-based; settings: HCT-116 cells
T3 sequence (P22059 1-807): T1 sequence (P22059 1-807 M446W) with W446M
Procedure, shortened: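 HCT-116 cells were treated with test compound at 50 nM or 10 nM over a time course including 24 h. Some samples also received proteasome inhibitor MG-132 or lactacystin. OSBP was measured by western blotting with polyclonal rabbit anti-OSBP (N-terminus) antibody. Data are n = 3, compared with vehicle-treated cells by two-tailed Student's t-test.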

[4] = test system: sphingomyelin biosynthesis in CHO-K1 cells; assay: Sphingomyelin biosynthesis, [3H]serine pulse labeling, CHO-K1; format: cell-based, Chinese hamster; settings: CHO-K1 cells
[5] = test system: human cancer cell lines; format: cell-based
[6] = test system: HCT-116 p21^−/− cells; assay: Cell viability assay, HCT-116 p21-/-; format: cell-based, human; settings: GI50 after 48 h
Procedure, shortened: (§1)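 HCT-116 p21+/+ and p21−/− cells were seeded in 96-well plates and rested 24 h. A time-zero plate was read with CellTiter-Blue (resazurin) after 90 min at 37 °C, fluorescence 544 nm ex / 590 nm em. Serially diluted test compound was added as 4× solution. Viability was re-read at 48 h and GI50 derived. For coadministration, 10 μM 25-OHC was added with test compound at 250 nM or 10 nM.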

[7] = test system: HCT-116 p21^−/− cells stably transfected with shOSBP or shNT; assay: OSBP shRNA knockdown and dose-shift experiment; format: cell-based, human; settings: 72 h
Procedure, shortened: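 HCT-116 p21−/− cells were stably transfected with OSBP-targeting or nontargeting shRNA in the pSIREN-RetroQ vector. […] Values are mean ± s.d. of 3–4 experiments, compared with shNT cells by two-tailed Student's t-test.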

[8] = test system: HeLa cells overexpressing wild-type OSBP; assay: Overexpression-viability assay, wild-type OSBP-Myc-His; format: cell-based, human; settings: 48 h, versus lacZ
[9] = test system: HeLa cells overexpressing ORP4L; assay: Overexpression-viability assay, ORP4L-Myc-His; format: cell-based, human; settings: 48 h, versus lacZ
[10] = test system: HCT-116 cells; assay: Suppression of antiproliferative activity by 25-OHC coadministration; format: cell-based, human
Procedure, shortened: as §1

[11] = biological target: T3, OSBP; assay: OSBP localization by immunofluorescence microscopy, HCT-116; format: cell-based; settings: HCT-116 cells, 4 h; 5 μM schweinfurthin A, 10 nM OSW-1, 20 nM cephalostatin 1
Procedure, shortened: (§2)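 Cells on coverslips were grown 72 h, then given test compound or vehicle (4 h for HCT-116). They were fixed 10 min in 3.7% formaldehyde/PBS and permeabilised 5 min in 0.5% Triton X-100. Blocking used Image-iT FX, then 1% BSA/PBS. Rabbit anti-OSBP (N-terminus) and mouse anti-p230 were applied overnight at 4 °C, then Alexa Fluor secondaries for 60 min with Hoechst 33258. Imaging was by confocal microscopy.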

[12] = biological target: T3, OSBP; assay: OSBP localization by immunofluorescence microscopy, A549; format: cell-based; settings: A549 cells
Procedure, shortened: as §2

[13] = test system: CERT; assay: CERT protein amount in treated cells; format: cell-based, human; settings: GI90 concentration, HCT-116 or A549 cells
[14] = test system: human cancer cell lines; settings: cited from earlier work
[15] = test system: HCT-116 p21^−/− cells; settings: cited from earlier work

For `C[C@H](CCCC(C)(C)O)[C@H]1CC[C@H]2[C@@H]3CC=C4C[C@@H](O)CC[C@]4(C)[C@H]3CC[C@]12C` [25-OHC, 25-hydroxycholesterol, reference compound], the Kd [1] was 41 nM, the Kd [2] was 82 nM and the “Effect on OSBP levels (compound alone)” value ([3]; 25-OHC 10 μM) was “did not affect OSBP levels”. The “Increase in the biosynthesis of sphingomyelin” value ([4]; 5 μM, 6 h) was “approximately four”, the “Effect on sphingomyelin biosynthesis” value ([4]; GI90 dose (15 μM)) was “robust stimulation” and the Cytotoxicity [5] was “not cytotoxic at concentrations up to 10 μM”.
For `C[C@@H]1[C@]2(O[C@H]3C=C4[C@@H]5CC[C@H]6Cc7nc8c(nc7C[C@]6(C)[C@H]5C[C@@H](O)[C@]4(C)[C@]31O)C[C@@H]1CC[C@H]3C4=CC[C@@H]5[C@H](C)[C@@]6(OC[C@]45C(=O)C[C@@H]3[C@@]1(C)C8)OC(C)(C)C[C@H]6O)O[C@](C)(CO)C[C@H]2O` [cephalostatin 1, Cephalostatin 1], the Ki [1] was 31 nM, the Ki [2] was 31 nM and the “p21^−/− selectivity of growth inhibition (HCT-116 p21^−/− versus wild-type)” value [6] was “selectively growth-inhibitory”. The “Sensitization by OSBP shRNA knockdown (GI50 shift shOSBP vs shNT)” value [7] was “four”, the “Desensitization factor by OSBP overexpression (relative GI30)” value [8] was 2–5 and the “Desensitization factor by ORP4L overexpression (relative GI30)” value [9] was 2–5. For the same compound, the “Effect of 10 μM 25-OHC coadministration on growth inhibition” value ([10]; HCT-116 cells, 250 nM cephalostatin 1 or 10 nM OSW-1) was “nearly complete desensitization”, the inhibition at 0.25 µM ([10]; Homo sapiens, HCT-116, 48 h, read-out: Growth inhibition when administered alone) was > 75% and the OSBP localization [11] was “partially localize to the plasma membrane”. The OSBP localization [12] was “dispersal or vesiculation of OSBP”, the “Reduction in OSBP protein levels” value ([3]; 50 nM, 24 h) was “approximately 75%” and the “Amount of CERT protein” value [13] was “not affected”. For the same compound, the “GI50 (half-maximal inhibitory concentration)” value [14] was “nanomolar range”.
In the case of `CC(/C=C/C=C(C)/C=C/C=C(\C)C(=O)O)=C1/C(=O)C[C@H]2[C@@]3(C)CCC(=O)C(C)(C)[C@@H]3CC[C@]12C` [stellettin E], the “Times more growth-inhibitory to HCT-116 p21^−/− cells than to HCT-116 wild-type cells” value [15] is given as 117 times.
